Reference: ChEMBL document CHEMBL1124747, “Properties of the nucleic acid photoaffinity labeling agent 3-azidoamsacrine” (J Med Chem, 1990)

Experiments:
[1] = Half-life was evaluated in water in the absence of light; type: ADME
L5178Y [2] = test: Relative mutation induction for L5178Y cells was evaluated at dose 0.005 mg/mL in dark condition (expt-II); type: functional, Mus musculus
Procedure, shortened: (§1)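 L5178Y suspension cells (3 × 10^6/mL, 5% CO2, 37 °C, shaking) exposed 20 h without activating enzyme; light arm irradiated 6.5 min (Hg lamp, <340 nm filtered). Cells washed, grown 24 h more and kept at 3 × 10^5/mL. Viability from 200 cells in soft agar; TFT (0.1 mg/mL) resistant colonies from 10^6 cells in triplicate dishes, counted at 10 days.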

L5178Y [3] = test: Relative mutation induction for L5178Y cells was evaluated at dose 0.005 mg/mL in light condition (expt-II); type: functional, Mus musculus; procedure, shortened: as §1
L5178Y [4] = test: Relative toxicity against mammalian L5178Y cells at dose 0.005 mg/mL in dark condition (expt-II); type: functional, Mus musculus
Procedure, shortened: (§2)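 L5178Y mouse cells in suspension, 3 × 10^6 cells/mL, were exposed for 20 h at 37 °C in a shaker at 150 rpm under 5% CO2, without an activating enzyme. Light arms were irradiated for 6.5 min with a medium-pressure Hg lamp filtered to remove light below 340 nm; dark arms were not. Toxicity was taken as the Coulter-counted density of treated cells versus solvent control.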

L5178Y [5] = test: Relative toxicity against mammalian L5178Y cells at dose 0.005 mg/mL in light condition (expt-II); type: functional, Mus musculus; procedure, shortened: as §2
L5178Y [6] = test: Viability of L5178Y cells was evaluated at dose 0.005 mg/mL in dark condition (expt-II); type: functional, Mus musculus
Procedure, shortened: (§3)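 L5178Y cells were exposed for 20 h at 3 × 10^6 cells/mL. Light arms then received 6.5 min of Hg-lamp irradiation filtered to remove light below 340 nm. Cells were washed twice in Fischer's medium, grown a further 24 h and held at 3 × 10^5 cells/mL. For viability, 200 cells were plated in soft-agar cloning medium in triplicate dishes, and colonies were counted by an automated counter after 10 days.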

L5178Y [7] = test: Viability of L5178Y cells was evaluated at dose 0.005 mg/mL in light condition (expt-II); type: functional, Mus musculus; procedure, shortened: as §3
L5178Y [8] = test: Induction frequency for L5178Y cells was evaluated at dose 0.005 mg/mL in dark condition (expt-II); type: functional, Mus musculus; procedure, shortened: as §1
L5178Y [9] = test: Induction frequency for L5178Y cells was evaluated at dose 0.005 mg/mL in light condition (expt-II); type: functional, Mus musculus; procedure, shortened: as §1
L5178Y [10] = test: Mean value of mutation induction for L5178Y cells was evaluated at dose 0.005 mg/mL in dark condition (expt-II); type: functional, Mus musculus
Procedure, shortened: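 L5178Y cells in suspension culture, gassed with 5% CO2 in air, shaken at 150 rpm, 37 °C. Cells at 3 × 10^6/mL were dosed for 20 h, unirradiated and without activating enzyme, then washed twice in Fop and grown 24 h more. TFT-resistant mutants came from 10^6 cells plated in three dishes of cloning medium with 0.1 mg/mL TFT, colonies counted at 10 days; frequency expressed ×10^6.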

L5178Y [11] = test: Mean value of mutation induction for L5178Y cells was evaluated at dose 0.005 mg/mL in light condition (expt-II); type: functional, Mus musculus; procedure, shortened: as §1
L5178Y [12] = test: Mutation frequency for L5178Y cells was evaluated at dose 0.005 mg/mL in dark condition (expt-II); type: functional, Mus musculus; procedure, shortened: as §1
L5178Y [13] = test: Mutation frequency for L5178Y cells was evaluated at dose 0.005 mg/mL in light condition (expt-II); type: functional, Mus musculus; procedure, shortened: as §1
[14] = Ability to block cleavage of G/GNCC site in Restriction endonuclease Sau961 with the test compound/DNA ratio 1(no. of sites=15); - = no activation
Procedure, shortened: (§4)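 pBR322 plasmid mixed with drug at 0.015, 0.12 or 0.48 mM (drug:DNA 1:8, 1:1 or 4:1), equilibrated on ice 30 min in the dark in 5 mM potassium phosphate pH 5.5, then irradiated 1 h with a medium-pressure Hg lamp (<340 nm filtered); dark set kept as control. Digested overnight with 10× excess enzyme plus DTT; fragments resolved on 1.2% agarose in TBE.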

[15] = Ability to block cleavage of G/GNCC site in Restriction endonuclease Sau961 with the test compound/DNA ratio 1:8(no. of sites=15); - = no activation; procedure, shortened: as §4
[16] = Half-life was evaluated in water in the presence of light; type: ADME

half-life [1]: > 336 h
inhibition [14]: no activation
inhibition [15]: no activation
half-life [16]: 24 h
SMILES: COc1cc(NS(C)(=O)=O)ccc1Nc1c2ccccc2nc2ccccc12 [AMSACRINE]
Relative activity (L5178Y [2]): 67
Relative activity (L5178Y [3]): 10
Relative toxicity (L5178Y [4]): 62
Relative toxicity (L5178Y [5]): 62
Viability (L5178Y [6]): 20
Viability (L5178Y [7]): 12.3
Induced frequency (L5178Y [8]): 439
Induced frequency (L5178Y [9]): 733
Mean value (L5178Y [10]): 57.7
Mean value (L5178Y [11]): 53
Mutation frequency (L5178Y [12]): 577 10e6 F
Mutation frequency (L5178Y [13]): 862 10e6 F
